High-throughput results: PubChem, The Scripps Research Institute Molecular Screening Center
Rows were chosen to be rich in hits. Some 2.6% of all compounds tested hit in one or more screens of this group.
TCR CD3 inh = inhibitors of human TCR-CD3 interaction, primary screen, biochemical, fluorescence, TAMRA-labeled TCR probe; inhibition, % at 9.4 µM; hit rate 0.37% among 360,000; in the data active means inhibition above about 19%;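 further: recombinant mutant TCR 2C K166C tagged with TAMRA read by polarization; 0% = receptor in buffer alone and 100% = receptor with positive control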
ABHD4 inh = ABHD4 inhibitors, primary screen, biochemical, fluorescence polarization, mouse; (Lyso)-N-acylphosphatidylethanolamine lipase (Mus musculus), Q8VD66; purified mABHD4, FP-Rh probe fluorescence polarization; inhibition, % at 8.92 µM; hit rate 0.54% among 370,000;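 active means inhibition exceeding the mean over every tested compound plus 3 SD, cut at about 30% in these data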;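 further: 0% = plate median of compound wells and 100% = S159A mutant with DMSO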
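System: mouse ABHD4 enzyme, wild type / Medium: HEPES pH 7.0, NaCl, Pluronic buffer / Reagent: FP-Rh activity-based fluorescent probe / Control set: S159A mutant high control, sample median low control / Detection: fluorescence polarization with parallel and perpendicular emission, 525/598 nm / Schedule: 45 min + 60 min at 25 °C / Compound dosing: 8.92 µM, single dose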
SIAE primary = human SIAE inhibitors, primary screen, biochemical, fluorescence polarization, FP-Rh probe, 1536-well HTS; Sialate O-acetylesterase (Homo sapiens), Q9HAT2; SIAE FP-Rh probe binding; hit rate 0.69% among 370,000; inhibition, % at 9.66 µM; AID 1053197, 2014;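 active means inhibition above a cutoff: mean of compounds within the control limits plus 3 SD of those, cut at about 17% in these data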;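 further: 0% = plate median of compound wells and 100% = probe without SIAE protein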
PRMT1 FP inh = PRMT1 methyltransferase inhibitors, primary screen, biochemical, fluorescence polarization; hit rate 1.3% among 370,000; inhibition, % at 2.79 µM; Protein arginine N-methyltransferase 1 (Homo sapiens), Q99873; recombinant PRMT1, activity-based probe fluorescence polarization;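 active means inhibition above about 21% made by adding two undisclosed values, limit read from the data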
Target sequence (Q99873 whole entry, looked up): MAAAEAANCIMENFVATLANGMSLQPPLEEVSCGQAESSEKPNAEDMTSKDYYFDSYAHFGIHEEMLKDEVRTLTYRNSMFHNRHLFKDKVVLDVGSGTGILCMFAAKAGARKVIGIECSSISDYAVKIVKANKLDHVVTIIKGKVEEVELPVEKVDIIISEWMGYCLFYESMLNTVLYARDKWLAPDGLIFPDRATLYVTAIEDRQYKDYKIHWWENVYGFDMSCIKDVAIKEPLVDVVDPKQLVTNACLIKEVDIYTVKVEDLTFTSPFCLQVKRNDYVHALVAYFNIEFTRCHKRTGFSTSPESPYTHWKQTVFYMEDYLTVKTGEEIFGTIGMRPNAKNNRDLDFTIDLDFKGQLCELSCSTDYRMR
HTRA1 inh = HTRA1 serine protease inhibitors, primary screen, biochemical, fluorescence polarization, HTS; recombinant HTRA1, FP-rhodamine activity-based probe; inhibition, % at 5.96 µM; Q92743; hit rate 0.5% among 340,000; in the data active means inhibition above about 36%;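 further: 0% = enzyme with DMSO and 100% = wells lacking enzyme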
HTRA1 inh conf = HTRA1 protease inhibitors, retest, confirmation, biochemical, fluorescence polarization | shares compounds with HTRA1 inh | recombinant HTRA1, FP-rhodamine activity-based probe | inhibition, % at 5.96 µM | hit rate 66% among 1,600;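 active means mean inhibition over three repeats above a set limit taken from the earlier primary screen, cut at about 37% in these data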;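 further: 0% = HTRA1 with DMSO and 100% = wells lacking HTRA1; inhibitors block probe binding so polarization drops and inhibition rises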
* hit, by the source's call; nt = not tested or not shown; + = active, no number.

SMILES	TCR CD3 inh	ABHD4 inh	SIAE primary	PRMT1 FP inh	HTRA1 inh	HTRA1 inh conf
Clc1ccc2nc(-c3ccccn3)c(Nc3ccc4c(c3)OCO4)n2c1	7	6	7	-2	58*	60*
CSCc1ccc(C(=O)NCCSc2ccc(Br)cc2)cc1	4	4	12	0	-24	nt
CC(C)C[C@H]1CN(CCCC[C@H]2CNC(=O)C(=O)N2CCc2ccccc2)C(=O)C(=O)N1CCc1ccccc1	7	1	5	7	nt	nt
CC(=O)OC1CCC2C3CCc4cc(OP(=O)(N5CC5)N5CC5)ccc4C3CCC12C (stereo unspecified)	2	-1	2	0	-37	nt
CN(C)c1ccc(N/C=C/C(=O)c2ccc(F)cc2)cc1	nt	nt	nt	nt	53*	2
COc1cccc(/C=N/NC(=O)CNC(=O)COc2ccccc2)c1O	0	-1	4	-4	4	nt
COc1ccc(S(=O)(=O)Nc2c(NC3CCCCC3)c3ccccc3oc2=O)cc1Cl	1	-5	10	-1	-26	nt
O=C1C(Cl)=C(N2CCCCC2)C(=O)C(Cl)=C1c1cnc(N2CCCCC2)s1	nt	nt	nt	nt	71*	17
COC(=O)c1c[nH]c2c1-c1cc(C(=O)OCc3ccccc3)n(S(=O)(=O)c3ccc(C)cc3)c1C(=O)C2=O	-4	4	-3	-6	0	nt
CSC(=NS(=O)(=O)c1ccc(N)cc1)NS(=O)(=O)c1cccs1	-1	-2	0	4	0	nt
COc1ccccc1NC(=S)NCc1ccc2c(c1)cc(C)n2C	-1	2	4	-2	38*	-6
COc1ccccc1CNc1ccc(N2CCCCC2)cc1	nt	nt	nt	nt	57*	14
CCOc1cc(CNc2ccc(N3CCCC3)cc2)cc(Cl)c1OC	-1	28	11	9	55*	23
CCOC(=O)N1CCC(=NNC(=O)c2cc3ccccc3cc2O)CC1	2	23	13	3	43*	15
Cc1cc2cc(CNC(=S)NCc3ccccc3)ccc2n1C	0	14	8	1	49*	-16
CCn1ccnc1CN1CCC(CO)(CCOc2ccccc2)CC1	-8	-16	-5	6	4	nt
O=[N+]([O-])c1ccc(/C=N/Nc2ccc3ccccc3c2)o1	-61	0	8	11	37*	16
NC(=S)NN=Cc1nccc2c(C(F)(F)C(F)(F)C(F)(F)F)cccc12	-1	18	3	-4	68*	64*
O=C(NCc1ccccc1)[C@@H]1CCCN1C(=O)[C@H]1CCCN1C(=O)c1c(F)cccc1F	-10	-1	4	-1	nt	nt
O=C(Cc1cccc(NC(=O)C2CCN(C(=O)C3CCCC3)CC2)c1)Nc1cccc(C(=O)N2CCOCC2)c1	5	5	10	1	3	nt
Cc1nc(-c2ccc(C(=O)Nc3cc(S(N)(=O)=O)ccc3C)cc2)cs1	-3	-1	-4	0	1	nt
CCCCn1c(SCC(=O)c2ccc(O)c(O)c2)nc2ccsc2c1=O	nt	nt	nt	nt	59*	61*
COc1ccccc1C(=O)N1CCN(C(=O)[C@@H](Cc2ccccc2)NC(=O)[C@H]2O[C@@H](n3cnc(C(N)=O)n3)[C@H](O)[C@@H]2O)CC1	1	-2	11	6	nt	nt
Nc1c(C(=O)CSc2nnc(-c3ccccc3)o2)c(=O)[nH]c(=O)n1C1CC1	-5	2	-3	3	9	nt
COc1cccc(/C=N/Nc2ncnc3c2ncn3Cc2ccccc2)c1O	17	25	3	-2	41*	47*
SMILES	TCR CD3 inh	ABHD4 inh	SIAE primary	PRMT1 FP inh	HTRA1 inh	HTRA1 inh conf
CCN(CC)c1cccc(OC2=NS(=O)(=O)c3ccccc32)c1	53*	88*	31*	5	46*	15
CC(C)[C@H](NC(=O)c1cccc(S(=O)(=O)N2CCOCC2)c1)C(=O)OCC(=O)Nc1cccc(Br)c1	1	-15	-15	-1	37*	37*
COC(=O)[C@]12C[C@H](CC(=O)NCc3cccs3)C(=O)N(Cc3ccccc3)C1=C[C@H](C1CCCC1)O[C@@H]2C	-6	4	1	5	nt	nt
CC(C)C[C@H]1CN([C@@H](Cc2ccc(O)cc2)CN2CCCC2CN2C(=S)NC[C@@H]2Cc2ccccc2)C(=S)N1CC1CCCCC1 (stereo partly specified)	3	-4	-9	-6	nt	nt
CC1CC(C)CN(CCCNS(=O)(=O)c2cc3c(cc2Br)CCN3C(=O)C2CC2)C1 (stereo unspecified)	nt	-4	5	-5	nt	nt
c1ccc(N2CCN(c3nc(-c4ccccn4)nc4ccccc34)CC2)cc1	-1	7	-1	-3	40*	28
Cc1cc(=O)oc2cc(OCC(=O)N(C)C3CCS(=O)(=O)C3)c(Cl)cc12 (stereo unspecified)	5	4	-5	-3	10	nt
O=C(N/N=C/c1ccc(-c2ccc(S(=O)(=O)Nc3ncccn3)cc2)o1)c1cc2ccccc2cc1O	18	1	10	17	57*	66*
O=C(O)c1ccc2c(c1)[C@@H]1C=CC[C@@H]1[C@H](c1ccccn1)N2	25*	70*	17*	70*	47*	22
COc1cc(/C=N/Nc2ccc(Cl)cc2)ccc1OC(=O)c1cccs1	1	1	10	3	47*	68*
Cc1ccc2cc(CN(CC(C)C)S(=O)(=O)c3cccc4nonc34)c(=O)[nH]c2c1	2	-4	7	2	9	nt
CCCCNc1c2c3c(cccc3n(C)c1=O)C(=O)c1ccccc1-2	nt	nt	nt	nt	68*	70*
COCC#Cc1cnc2c(c1)C(=O)N([C@H](C)CO)C[C@H](C)[C@@H](CN(C)S(=O)(=O)c1ccccc1)O2	4	4	2	0	4	nt
CCn1c(CSc2nnc3ccccn23)nc2cc(C(=O)O)ccc21	67*	40*	54*	3	37*	79*
C=CCOc1c(Cl)cc(CNCCC)cc1Cl	-4	6	1	1	-3	nt
COc1ccc(-n2ncc3c2CC(C)(C)CC3NC(=O)c2c(C)cc(=O)oc2C)cc1 (stereo unspecified)	0	-11	-8	-5	-6	nt
Cc1sc2ncnc(N/N=C/c3ccccc3O)c2c1C	-1	22	3	-1	60*	61*
CN(CCOc1ccccc1)C(=O)CCc1c[nH]c2ccccc12	5	-5	6	0	-3	nt
O=C1C=C(Nc2ccc(O)cc2)C(=O)c2ccccc21	3	14	7	1	37*	30
CC(=O)NC(c1ccc(F)cc1)c1cccnc1 (stereo unspecified)	0	0	-1	5	5	nt
CCOC(=O)C1CCCN(C(=O)C2c3ccccc3Oc3ccccc32)C1 (stereo unspecified)	5	12	4	11	53*	-8
